Assays:
[1] = molecular target: Leucine-rich repeat serine/threonine-protein kinase 2 (Homo sapiens) (UniProt Q5S007); assay: Inhibition of recombinant human full length GST-tagged catalytic LRRK2 expressed in baculovirus at 1 uM
How it was run: (§1)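 Kinase panel of 386 kinases, each screened at a single concentration of 1 μM.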

[2] = Oral bioavailability in CD1 mouse at 10 mg/kg administered via gavage by LC/MS/MS analysis; type: ADME, organism-based; conditions: in vivo
How it was run: (§2)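 Mouse pharmacokinetics after oral dosing at 10 or 50 mg/kg. The 10 mg/kg dose was given in 10% HPbCD + 5% dextrose in WFI at pH 4. The 50 mg/kg dose was given in 5% SBECD in WFI at pH 2. Plasma exposure (AUC), half-life and oral bioavailability were derived.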

[3] = AUC in CD1 mouse at 10 mg/kg, po by LC/MS/MS analysis; type: ADME, organism-based; conditions: in vivo; how it was run: as §2
[4] = Half life in CD1 mouse at 50 mg/kg, po administered via gavage by LC/MS/MS analysis; type: ADME, organism-based; conditions: in vivo; how it was run: as §2
A549 = assay: Antiproliferative activity against human A549 cells after 48 hrs by Alamar Blue based assay; type: functional; conditions: A549, 48 h
How it was run: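 Antiproliferation assay in A549 cells, reported as GI50.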

[5] = molecular target: Non-receptor tyrosine-protein kinase TYK2 (Homo sapiens, UniProt P29597); assay: Inhibition of recombinant human N-terminal GST-tagged TYK2 (871 to 1187 residues) expressed in baculovirus expression system using 5FAM-GEEPLYWSFPAKKK-NH2 as substrate after 10 mins by caliper assay
How it was run: (§3)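 Biochemical kinase inhibition IC50 measured at 5 mM ATP. Values are the geometric mean of at least two independent experiments.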

[6] = molecular target: T1, Tyrosine-protein kinase JAK1 (Homo sapiens, UniProt P23458); assay: Inhibition of cytoplasmic recombinant human GST-tagged JAK1 (886 to 1154 residues) expressed in insect cells using FITC-C6-KKHTDDGYMPMSPGVA-NH as substrate after 10 mins by caliper assay; how it was run: as §3
[7] = molecular target: T1, Tyrosine-protein kinase JAK1; assay: Inhibition of JAK1 in human NCI-H1975 cells assessed as reduction in STAT3 phosphorylation after 1 hr by ELISA; type: cell-based
How it was run: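 Cellular mode-of-action assay in NCI-H1975 cells, read as inhibition of STAT3 phosphorylation. EC50 was derived.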

[8] = Clearance in CD1 mouse at 3 mg/kg, iv by LC/MS/MS analysis; type: ADME, organism-based; conditions: in vivo
How it was run: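 Mouse pharmacokinetics after a single iv dose of 3 mg/kg in 10% HPbCD + 5% dextrose in WFI at pH 4. Plasma clearance, half-life and steady-state volume of distribution were derived.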

[9] = molecular target: T2, NUAK family SNF1-like kinase 1 (Homo sapiens) (UniProt O60285); assay: Inhibition of recombinant human full length His-tagged NUAK1 expressed in baculovirus at 1 uM; how it was run: as §1
T2 sequence (whole entry): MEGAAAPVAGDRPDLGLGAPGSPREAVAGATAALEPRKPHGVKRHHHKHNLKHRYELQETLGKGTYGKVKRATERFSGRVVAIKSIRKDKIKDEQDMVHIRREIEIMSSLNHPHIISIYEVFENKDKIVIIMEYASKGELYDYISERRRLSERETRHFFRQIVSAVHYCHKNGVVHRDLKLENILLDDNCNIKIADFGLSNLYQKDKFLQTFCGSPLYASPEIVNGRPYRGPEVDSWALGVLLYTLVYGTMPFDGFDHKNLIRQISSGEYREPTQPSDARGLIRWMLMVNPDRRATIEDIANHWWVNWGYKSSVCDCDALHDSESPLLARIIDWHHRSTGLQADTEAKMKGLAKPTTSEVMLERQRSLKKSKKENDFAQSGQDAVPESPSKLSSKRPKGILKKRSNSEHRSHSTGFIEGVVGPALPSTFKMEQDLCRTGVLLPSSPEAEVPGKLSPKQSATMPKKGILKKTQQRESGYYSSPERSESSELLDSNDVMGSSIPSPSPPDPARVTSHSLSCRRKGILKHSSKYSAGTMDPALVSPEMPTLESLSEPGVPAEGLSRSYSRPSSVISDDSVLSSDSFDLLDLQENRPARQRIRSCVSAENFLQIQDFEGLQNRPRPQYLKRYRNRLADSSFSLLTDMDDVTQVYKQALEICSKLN

Mus musculus = assay: In vivo inhibition of JAK1 in tumors of human NCI-H1975 cells xenografted in NCr nude mouse assessed as decrease in STAT3 phosphorylation at 50 mg/kg, po after 2 hrs by ELISA; type: functional, organism-based
How it was run: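 NCI-H1975 xenograft-bearing mice received single oral gavage doses of 1, 3, 10, 30, 50 or 100 mg/kg. Animals were sacrificed at 2 h, with an extra 6 h group at 50 mg/kg. Tumour pSTAT3 was measured as % inhibition, and plasma drug concentration was measured in parallel. Significance was tested by Student's t-test versus vehicle control.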

[10] = molecular target: T1, Tyrosine-protein kinase JAK1; assay: Inhibition of cytoplasmic recombinant human GST-tagged JAK1 (886 to 1154 residues) expressed in baculovirus at 1 uM
How it was run: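 Single-concentration screen at 1 μM across a panel of 386 kinases to profile broad kinase selectivity.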

T1 sequence (P23458 whole entry, the tested form may be a part): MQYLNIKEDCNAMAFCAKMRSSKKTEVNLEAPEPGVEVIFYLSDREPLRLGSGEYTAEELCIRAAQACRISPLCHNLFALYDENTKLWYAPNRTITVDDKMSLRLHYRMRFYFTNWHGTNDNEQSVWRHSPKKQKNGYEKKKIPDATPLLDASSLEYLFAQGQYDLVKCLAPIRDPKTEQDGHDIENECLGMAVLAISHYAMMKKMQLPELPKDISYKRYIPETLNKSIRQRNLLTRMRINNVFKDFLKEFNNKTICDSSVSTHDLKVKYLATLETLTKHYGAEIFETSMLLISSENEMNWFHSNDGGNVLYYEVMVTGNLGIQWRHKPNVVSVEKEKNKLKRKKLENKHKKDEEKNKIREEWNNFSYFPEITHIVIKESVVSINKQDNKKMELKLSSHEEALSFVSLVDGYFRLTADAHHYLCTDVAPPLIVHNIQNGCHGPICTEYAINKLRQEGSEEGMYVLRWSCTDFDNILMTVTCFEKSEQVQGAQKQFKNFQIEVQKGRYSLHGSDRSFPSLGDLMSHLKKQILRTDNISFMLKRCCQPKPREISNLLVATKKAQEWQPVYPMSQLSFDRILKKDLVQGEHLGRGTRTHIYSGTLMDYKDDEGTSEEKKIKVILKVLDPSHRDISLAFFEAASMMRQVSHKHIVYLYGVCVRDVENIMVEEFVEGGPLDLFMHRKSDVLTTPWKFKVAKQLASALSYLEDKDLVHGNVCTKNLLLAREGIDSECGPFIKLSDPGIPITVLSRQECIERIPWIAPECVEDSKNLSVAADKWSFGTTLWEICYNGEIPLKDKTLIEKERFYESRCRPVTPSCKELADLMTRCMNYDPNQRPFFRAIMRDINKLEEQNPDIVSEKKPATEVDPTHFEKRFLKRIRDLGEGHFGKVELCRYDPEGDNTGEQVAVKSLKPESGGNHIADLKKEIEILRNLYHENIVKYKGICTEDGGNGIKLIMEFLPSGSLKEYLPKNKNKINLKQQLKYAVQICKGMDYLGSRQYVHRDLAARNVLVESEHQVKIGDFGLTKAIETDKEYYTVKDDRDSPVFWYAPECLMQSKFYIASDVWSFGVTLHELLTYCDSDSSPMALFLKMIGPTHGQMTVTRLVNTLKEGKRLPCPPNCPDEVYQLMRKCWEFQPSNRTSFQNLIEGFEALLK
Chain of Non-receptor tyrosine-protein kinase TYK2 (P29597 whole entry, the tested form may be a part): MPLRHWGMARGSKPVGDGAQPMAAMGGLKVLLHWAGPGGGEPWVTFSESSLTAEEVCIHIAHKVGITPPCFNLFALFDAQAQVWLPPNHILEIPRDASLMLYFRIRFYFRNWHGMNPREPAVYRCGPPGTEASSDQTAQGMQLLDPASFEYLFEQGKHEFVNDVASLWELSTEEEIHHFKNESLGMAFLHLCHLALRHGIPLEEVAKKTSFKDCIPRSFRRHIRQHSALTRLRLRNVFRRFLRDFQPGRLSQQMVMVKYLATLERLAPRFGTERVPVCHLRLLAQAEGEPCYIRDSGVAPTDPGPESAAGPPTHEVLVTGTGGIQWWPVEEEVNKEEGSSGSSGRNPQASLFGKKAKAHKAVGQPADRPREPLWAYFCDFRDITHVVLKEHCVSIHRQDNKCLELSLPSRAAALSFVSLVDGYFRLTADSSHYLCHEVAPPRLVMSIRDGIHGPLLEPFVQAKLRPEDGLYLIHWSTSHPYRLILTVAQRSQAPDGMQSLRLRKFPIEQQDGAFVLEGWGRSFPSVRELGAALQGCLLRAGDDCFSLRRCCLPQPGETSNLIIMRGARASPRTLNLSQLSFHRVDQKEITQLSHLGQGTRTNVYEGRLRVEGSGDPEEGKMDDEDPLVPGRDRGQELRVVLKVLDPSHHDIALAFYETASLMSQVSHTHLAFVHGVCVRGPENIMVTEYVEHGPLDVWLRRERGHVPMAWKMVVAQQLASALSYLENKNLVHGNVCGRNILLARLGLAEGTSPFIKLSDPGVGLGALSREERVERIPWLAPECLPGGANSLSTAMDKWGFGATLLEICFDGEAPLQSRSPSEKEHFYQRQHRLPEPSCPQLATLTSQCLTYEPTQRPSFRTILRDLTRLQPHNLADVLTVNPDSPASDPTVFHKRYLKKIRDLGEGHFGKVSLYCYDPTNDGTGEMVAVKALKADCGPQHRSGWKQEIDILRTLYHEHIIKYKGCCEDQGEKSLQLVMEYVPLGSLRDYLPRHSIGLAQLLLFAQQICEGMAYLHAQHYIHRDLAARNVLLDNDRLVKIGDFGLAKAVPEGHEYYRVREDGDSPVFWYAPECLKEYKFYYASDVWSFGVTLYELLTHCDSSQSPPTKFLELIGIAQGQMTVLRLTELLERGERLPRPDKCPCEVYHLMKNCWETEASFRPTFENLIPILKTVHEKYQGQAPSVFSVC
Chain of Leucine-rich repeat serine/threonine-protein kinase 2 (Homo sapiens) (Q5S007 whole entry): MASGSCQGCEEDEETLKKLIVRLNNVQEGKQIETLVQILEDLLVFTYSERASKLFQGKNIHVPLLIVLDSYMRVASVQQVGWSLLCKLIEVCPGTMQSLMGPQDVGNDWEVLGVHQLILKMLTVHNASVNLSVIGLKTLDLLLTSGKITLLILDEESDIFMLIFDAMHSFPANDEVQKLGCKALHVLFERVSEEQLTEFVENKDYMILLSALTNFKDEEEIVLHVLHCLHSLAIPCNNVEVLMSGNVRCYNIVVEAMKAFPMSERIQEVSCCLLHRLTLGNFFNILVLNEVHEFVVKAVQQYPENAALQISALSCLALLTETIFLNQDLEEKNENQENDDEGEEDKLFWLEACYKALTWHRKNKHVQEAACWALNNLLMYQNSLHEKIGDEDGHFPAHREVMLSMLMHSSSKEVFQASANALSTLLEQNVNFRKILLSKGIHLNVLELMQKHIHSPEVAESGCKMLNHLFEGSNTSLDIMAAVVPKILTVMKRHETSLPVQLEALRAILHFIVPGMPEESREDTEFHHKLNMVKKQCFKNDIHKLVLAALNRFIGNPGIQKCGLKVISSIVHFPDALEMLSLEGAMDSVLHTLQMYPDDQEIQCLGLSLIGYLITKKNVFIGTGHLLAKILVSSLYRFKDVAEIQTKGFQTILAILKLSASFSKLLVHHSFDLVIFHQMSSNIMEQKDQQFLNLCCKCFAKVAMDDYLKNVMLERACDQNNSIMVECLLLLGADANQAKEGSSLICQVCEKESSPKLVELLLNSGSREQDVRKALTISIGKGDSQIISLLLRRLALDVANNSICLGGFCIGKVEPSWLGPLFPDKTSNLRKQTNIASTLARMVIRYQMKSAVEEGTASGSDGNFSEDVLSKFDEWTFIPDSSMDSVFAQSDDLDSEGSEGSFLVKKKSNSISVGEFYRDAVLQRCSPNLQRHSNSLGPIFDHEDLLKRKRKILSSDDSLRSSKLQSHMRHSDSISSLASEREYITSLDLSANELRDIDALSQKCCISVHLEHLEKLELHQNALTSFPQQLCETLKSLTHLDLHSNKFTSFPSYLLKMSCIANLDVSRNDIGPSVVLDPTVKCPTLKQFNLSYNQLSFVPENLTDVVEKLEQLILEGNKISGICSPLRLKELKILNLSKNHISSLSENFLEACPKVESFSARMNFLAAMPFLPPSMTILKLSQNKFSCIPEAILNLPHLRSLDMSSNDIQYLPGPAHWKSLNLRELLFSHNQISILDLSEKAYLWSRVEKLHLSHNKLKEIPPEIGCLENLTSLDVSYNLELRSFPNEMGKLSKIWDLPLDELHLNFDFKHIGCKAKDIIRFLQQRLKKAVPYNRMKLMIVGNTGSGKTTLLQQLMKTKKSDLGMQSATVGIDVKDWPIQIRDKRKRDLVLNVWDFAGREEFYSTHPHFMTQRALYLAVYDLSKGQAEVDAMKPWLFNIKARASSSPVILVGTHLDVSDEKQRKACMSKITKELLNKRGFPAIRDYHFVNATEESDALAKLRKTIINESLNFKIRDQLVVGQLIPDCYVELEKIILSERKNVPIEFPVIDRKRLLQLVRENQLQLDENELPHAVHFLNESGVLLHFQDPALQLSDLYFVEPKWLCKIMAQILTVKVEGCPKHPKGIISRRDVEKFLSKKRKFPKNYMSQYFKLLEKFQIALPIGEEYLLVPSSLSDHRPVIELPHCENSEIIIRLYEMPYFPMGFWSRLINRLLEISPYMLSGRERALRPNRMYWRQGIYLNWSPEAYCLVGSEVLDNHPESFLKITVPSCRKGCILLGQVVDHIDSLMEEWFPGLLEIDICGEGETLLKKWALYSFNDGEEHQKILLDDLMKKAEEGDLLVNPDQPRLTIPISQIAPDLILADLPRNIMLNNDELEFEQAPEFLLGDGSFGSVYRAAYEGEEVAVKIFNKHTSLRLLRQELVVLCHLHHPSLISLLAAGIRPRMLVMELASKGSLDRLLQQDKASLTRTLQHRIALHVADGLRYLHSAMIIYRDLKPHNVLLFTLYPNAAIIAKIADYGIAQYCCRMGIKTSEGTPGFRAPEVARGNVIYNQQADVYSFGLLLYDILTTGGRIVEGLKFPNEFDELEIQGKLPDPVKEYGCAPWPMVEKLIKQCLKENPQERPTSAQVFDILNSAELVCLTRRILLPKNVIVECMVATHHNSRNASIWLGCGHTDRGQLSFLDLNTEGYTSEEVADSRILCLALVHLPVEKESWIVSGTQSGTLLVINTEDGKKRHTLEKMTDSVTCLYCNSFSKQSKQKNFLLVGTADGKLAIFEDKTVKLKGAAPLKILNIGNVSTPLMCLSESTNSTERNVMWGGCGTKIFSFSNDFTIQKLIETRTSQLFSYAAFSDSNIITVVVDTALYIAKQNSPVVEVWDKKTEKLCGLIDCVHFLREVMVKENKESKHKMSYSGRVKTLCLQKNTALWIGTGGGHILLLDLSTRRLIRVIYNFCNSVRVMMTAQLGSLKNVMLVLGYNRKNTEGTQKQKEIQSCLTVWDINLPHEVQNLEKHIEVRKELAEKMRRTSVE

SMILES: CC[C@@H](C)Nc1nc(Nc2cc(N3C[C@@H]4C[C@H]3CN4C)cnc2F)ncc1C
- inhibition [1]: 71%
- bioavailability [2]: 30%
- AUC [3]: 2.65 µM·h
- half-life [4]: 5.3 h
- GI50 (A549): > 10000 nM
- IC50 [5]: > 30000 nM
- IC50 [6]: 34 nM
- EC50 [7]: 30 nM
- clearance [8]: 68.7 mL/min/kg
- inhibition [9]: 71%
- inhibition (Mus musculus): Dose-dependent effect
- inhibition [10]: 100%
